Consider 26 compounds from ChEMBL document CHEMBL1157140, “Design and synthesis of trans 2-(furan-2-yl)vinyl heteroaromatic iodides with antitumour activity” (2008).

The test has as its system MCF7. Nature of the test: Cytotoxicity against human MCF7 cells after 3 days by MTT assay. It counts as functional. As to conditions: MCF7, 72 h. The procedure, abridged:
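MCF7 cells kept in medium with heat-inactivated foetal bovine serum, 2 mM L-alanyl-L-glutamine and penicillin–streptomycin at 37 °C, 5% CO₂. Seeded at 5 × 10³ cells/0.33 cm², then dosed after 24 h at final 0.01–100. Incubated 3 days, then MTT read at 570 nm. Each point averages 8 wells; untreated cells serve as control.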
As to `C[n+]1c(/C=C/c2ccc(-c3ccc(Cl)cc3[N+](=O)[O-])o2)ccc2ccccc21`, the GI50 was 1740 nM.

For the compound `C[n+]1ccccc1/C=C/c1ccc(-c2ccccc2Cl)o1`, growth was halved (GI50) at 2240 nM.

With `Cn1cc[n+](C)c1/C=C/c1ccc(-c2cc(Cl)ccc2Cl)o1`, it took 191 nM to inhibit growth by half (GI50).

`COc1ccc(-c2ccc(/C=C/c3cccc[n+]3C)o2)cc1Cl`: it took 66.1 nM to inhibit growth by half (GI50).

In the case of `COc1ccc(-c2ccc(/C=C/c3n(C)cc[n+]3C)o2)cc1Cl`, halving of growth (GI50) required 224 nM.

With `C[n+]1c(/C=C/c2ccc(-c3cccc(Cl)c3)o2)ccc2ccccc21`, the GI50 is 57.5 nM.

Take `Cn1cc[n+](C)c1/C=C/c1ccco1`: the GI50 was 100000 nM.

On to `C[n+]1ccccc1/C=C/c1ccc(-c2ccc(Br)cc2)o1`, for which the GI50 is 1000 nM.

The compound `Cn1cc[n+](C)c1/C=C/c1ccc(-c2ccc(Cl)cc2)o1` gave a GI50 of 631 nM.

Consider `C[n+]1c(/C=C/c2ccc(-c3ccc(Cl)cc3)o2)ccc2ccccc21`, for which halving of growth (GI50) required 126 nM.

`C[n+]1ccccc1/C=C/c1ccc(Br)o1` gave a GI50 of 7940 nM.

As to `C[n+]1ccccc1/C=C/c1ccc(-c2ccc(Cl)c(Cl)c2)o1`, the GI50 was 380 nM.

`C[n+]1ccccc1/C=C/c1ccc(-c2ccc(Cl)cc2)o1` showed a GI50 of 219 nM.

For `Cn1cc[n+](C)c1/C=C/c1ccc(-c2ccccc2Cl)o1`, the GI50 was 1380 nM.

Compound `C[n+]1ccccc1/C=C/c1ccc(-c2cccc(Cl)c2)o1` gave a GI50 of 135 nM.

In turn, `C(=C\c1ccco1)/c1cccc(/C=C/c2ccco2)n1` showed a GI50 of 2510 nM.

On to `C[n+]1ccccc1/C=C/c1ccc(-c2cc(C(F)(F)F)ccc2Cl)o1`, for which the GI50 was 331 nM.

For the compound `C[n+]1c(/C=C/c2ccc(Br)o2)ccc2ccccc21`, growth was halved (GI50) at 3160 nM.

In turn, `C[n+]1ccccc1/C=C/c1ccco1` showed a GI50 of 70800 nM.

In the case of `Cc1ccc(/C=C/c2n(C)cc[n+]2C)o1`, the concentration for 50% growth inhibition (GI50) was 33100 nM.

Take `Cn1cc[n+](C)c1/C=C/c1ccc(Br)o1`: the 50% growth inhibitory concentration (GI50) was 39800 nM.

Turning to `COc1ccc(-c2ccc(/C=C/c3ccc4ccccc4[n+]3C)o2)cc1Cl`, it took 191 nM to inhibit growth by half (GI50).

`C[n+]1ccccc1/C=C/c1ccc(-c2ccc(Cl)cc2Cl)o1` showed a GI50 of 126 nM.

Take `C[n+]1ccccc1/C=C/c1ccc(-c2cc(Cl)ccc2Cl)o1`: halving of growth (GI50) required 38 nM.

`Cn1cc[n+](C)c1/C=C/c1ccc(-c2cccc(Cl)c2)o1` gave a GI50 of 1740 nM.

For the compound `Cn1cc[n+](C)c1/C=C/c1ccc(-c2ccc(Br)cc2)o1`, halving of growth (GI50) required 617 nM.
